Among the data in ChEMBL document CHEMBL3763099, “Synthesis and evaluation of 1,7-diheteroarylhepta-1,4,6-trien-3-ones as curcumin-based anticancer agents” (Eur J Med Chem, 2016) are inhibition values, retold here.

What all share (assay type): functional
A short description of assay [1]: Cytotoxicity against human DU145 cells assessed as inhibition of cell viability at 10 uM after 3 days by trypan blue dye exclusion assay. The conditions noted are these: DU-145, 72 h. Put shortly: (§1)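 Viable cells were counted by trypan blue exclusion on an automated analyzer. Viability was taken as treated/vehicle viable cell count. The inhibitory rate is the control percentage viability minus the treated percentage viability. Variation between replicate experiments was at most 5%.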

Assay [2] is described as follows: Cytotoxicity against human PC3 cells assessed as inhibition of cell viability at 10 uM after 3 days by trypan blue dye exclusion assay. The conditions noted are these: PC-3, 72 h. An outline of the steps:
as §1

Assay [3] can be described thus: Cytotoxicity against human PC3 cells assessed as inhibition of cell viability at 1 uM after 3 days by trypan blue dye exclusion assay. The conditions noted are these: PC-3, 72 h. An outline of the steps: as §1
Assay [4] in a line: Cytotoxicity against human DU145 cells assessed as inhibition of cell viability at 1 uM after 3 days by trypan blue dye exclusion assay. The conditions noted are these: DU-145, 72 h. An outline of the steps: as §1
Assay [5] concerns LNCaP. Kind of assay: Cytotoxicity against human LNCAP cells assessed as inhibition of cell viability at 10 uM after 3 days by trypan blue dye exclusion assay. The note with it: 72 h. Put shortly: as §1
In assay [6] the test system is LNCaP. Kind of assay: Cytotoxicity against human LNCAP cells assessed as inhibition of cell viability at 1 uM after 3 days by trypan blue dye exclusion assay. The note with it: 72 h. Put shortly: as §1
The subject of assay [7] is HeLa. Kind of assay: Cytotoxicity against human HeLa cells assessed as inhibition of cell viability at 10 uM after 3 days by trypan blue dye exclusion assay. The note with it: 72 h. An outline of the steps:
as §1

For assay [8], the system named is HeLa. Kind of assay: Cytotoxicity against human HeLa cells assessed as inhibition of cell viability at 1 uM after 3 days by trypan blue dye exclusion assay. The note with it: 72 h. An outline of the steps:
as §1

What is called inhibition is how much of the control response was suppressed. `CCCCn1ccnc1/C=C/C=C/C(=O)/C=C/c1nccn1CCCC`: the inhibition at 10 µM is 91% in assay [1], 87% in assay [2], 92% in the assay on LNCaP [5] and 92% in the assay with HeLa [7]. Also, the inhibition at 1 µM in assay [3] stood at 33%; in assay [4], 35%; in the assay on LNCaP [6] it was 47%; in the assay with HeLa [8], 44%.
Take `O=C(/C=C/C=C/c1cccnc1)/C=C/c1cccnc1`: the inhibition at 10 µM in assay [1] worked out at 87%; in assay [2] it was 86%; with LNCaP [5] it was 61%; with HeLa [7], 97%. Also, the inhibition at 1 µM came to 24% in assay [3], 24% in assay [4], 2% in the assay with LNCaP [6] and 20% with HeLa [8].
Turning to `Cc1nc(C(F)(F)F)c(/C=C/C=C/C(=O)/C=C/c2sc(C)nc2C(F)(F)F)s1`, the inhibition at 10 µM in assay [1] is 80%; in assay [2], 88%; in the assay with LNCaP [5], 92%; in the assay on HeLa [7], 96%. In addition, the inhibition at 1 µM in assay [3] was determined as 24%; in assay [4] it was 13%; with LNCaP [6], 37%; in the assay with HeLa [8], 12%.
As to `O=C(/C=C/C=C/c1nccs1)/C=C/c1nccs1`, the inhibition at 10 µM was 65% in assay [1], 86% in assay [2], 80% in the assay with LNCaP [5] and 94% with HeLa [7]. Further, the inhibition at 1 µM is 28% in assay [3], 2% in assay [4], 28% in the assay on LNCaP [6] and 11% with HeLa [8].
With `CC(C)CCn1ccnc1/C=C/C=C/C(=O)/C=C/c1nccn1CCC(C)C`, the inhibition at 10 µM was 88% in assay [1], 89% in assay [2], 75% with LNCaP [5] and 95% in the assay with HeLa [7]. In addition, the inhibition at 1 µM worked out at 32% in assay [3], 32% in assay [4], 33% with LNCaP [6] and 31% with HeLa [8].
In the case of `Cn1cc(Br)c(/C=C/C=C/C(=O)/C=C/c2nn(C)cc2Br)n1`, the inhibition at 10 µM in assay [1] came out at 86%; in assay [2] it was 91%; with LNCaP [5], 63%; in the assay with HeLa [7] it was 95%. Further, the inhibition at 1 µM in assay [3] stood at 25%; in assay [4], 42%; in the assay on LNCaP [6] it was 38%; in the assay on HeLa [8], 52%.
As for `Cc1cc(/C=C/C=C/C(=O)/C=C/c2cc(C)on2)no1`, the inhibition at 10 µM in assay [1] was found to be 79%; in assay [2], 88%; in the assay with LNCaP [5] it was 70%; with HeLa [7] it was 97%. Besides, the inhibition at 1 µM in assay [3] was 25%; in assay [4] it was 25%; in the assay on LNCaP [6] it was 13%; in the assay on HeLa [8] it was 17%.
As to `CC(C)CCn1c(/C=C/C=C/C(=O)/C=C/c2nc3ccccc3n2CCC(C)C)nc2ccccc21`, the inhibition at 10 µM in assay [1] was found to be 97%; in assay [2], 93%; in the assay on LNCaP [5] it was 60%; in the assay on HeLa [7], 97%. For the same compound, the inhibition at 1 µM in assay [3] is 58%; in assay [4], 21%; in the assay on LNCaP [6], 15%; in the assay with HeLa [8], 53%.
On to `CCn1ccnc1/C=C/C=C/C(=O)/C=C/c1nccn1CC`, for which the inhibition at 10 µM in assay [1] is 84%; in assay [2], 85%; in the assay on LNCaP [5] it was 62%; in the assay on HeLa [7], 98%. Further, the inhibition at 1 µM turned out to be 32% in assay [3], 34% in assay [4], 23% with LNCaP [6] and 43% in the assay with HeLa [8].
In the case of `O=C(/C=C/C=C/c1ccncc1)/C=C/c1ccncc1`, the inhibition at 10 µM in assay [1] was 81%; in assay [2], 84%; in the assay on LNCaP [5] it was 50%; in the assay on HeLa [7], 95%. Besides, the inhibition at 1 µM amounted to 33% in assay [3], 60% in assay [4], 20% in the assay with LNCaP [6] and 22% with HeLa [8].
As for `CCCCCCn1ccnc1/C=C/C=C/C(=O)/C=C/c1nccn1CCCCCC`, the inhibition at 10 µM in assay [1] came out at 86%; in assay [2], 85%; with LNCaP [5], 76%; in the assay with HeLa [7] it was 98%. Besides, the inhibition at 1 µM was 11% in assay [3], 34% in assay [4], 31% in the assay on LNCaP [6] and 32% in the assay with HeLa [8].
For the compound `O=C(/C=C/C=C/c1ccncc1F)/C=C/c1ccncc1F`, the inhibition at 10 µM in assay [1] turned out to be 81%; in assay [2], 84%; in the assay on LNCaP [5], 66%; in the assay with HeLa [7], 94%. For the same compound, the inhibition at 1 µM in assay [3] turned out to be 19%; in assay [4], 36%; in the assay with LNCaP [6], 31%; in the assay on HeLa [8], 26%.
On to `Cn1ccnc1/C=C/C=C/C(=O)/C=C/c1nccn1C`, for which the inhibition at 10 µM in assay [1] is 66%; in assay [2] it was 83%; with LNCaP [5], 55%; in the assay with HeLa [7], 93%. Besides, the inhibition at 1 µM amounted to 35% in assay [3], 21% in assay [4], 41% with LNCaP [6] and 18% with HeLa [8].
Consider `CCCn1ccnc1/C=C/C=C/C(=O)/C=C/c1nccn1CCC`, for which the inhibition at 10 µM was found to be 84% in assay [1], 91% in assay [2], 95% with LNCaP [5] and 98% in the assay on HeLa [7]. Besides, the inhibition at 1 µM is 23% in assay [3], 25% in assay [4], 38% with LNCaP [6] and 34% with HeLa [8].
Turning to `Cc1cccc(/C=C/C=C/C(=O)/C=C/c2cccc(C)n2)n1`, the inhibition at 10 µM was determined as 75% in assay [1], 91% in assay [2], 57% in the assay on LNCaP [5] and 94% in the assay on HeLa [7]. For the same compound, the inhibition at 1 µM worked out at 35% in assay [3], 12% in assay [4], 50% in the assay with LNCaP [6] and 40% in the assay with HeLa [8].
Take `CCCCCCCn1ccnc1/C=C/C=C/C(=O)/C=C/c1nccn1CCCCCCC`: the inhibition at 10 µM amounted to 93% in assay [1], 92% in assay [2], 70% in the assay with LNCaP [5] and 99% in the assay on HeLa [7]. In addition, the inhibition at 1 µM turned out to be 28% in assay [3], 25% in assay [4], 12% in the assay on LNCaP [6] and 13% in the assay on HeLa [8].
As for `CCCCCn1ccnc1/C=C/C=C/C(=O)/C=C/c1nccn1CCCCC`, the inhibition at 10 µM in assay [1] stood at 88%; in assay [2], 86%; in the assay on LNCaP [5], 94%; in the assay with HeLa [7], 95%. In addition, the inhibition at 1 µM in assay [3] was 36%; in assay [4], 43%; with LNCaP [6] it was 44%; in the assay with HeLa [8] it was 39%.
With `O=C(/C=C/C=C/c1ccccn1)/C=C/c1ccccn1`, the inhibition at 10 µM in assay [1] turned out to be 37%; in assay [2], 20%; in the assay with LNCaP [5], 7.2%; with HeLa [7], 24%. Further, the inhibition at 1 µM in assay [3] was 17%; in assay [4], 11%; in the assay with LNCaP [6] it was 0%; in the assay with HeLa [8], 21%.
`CC(C)=CCn1ccnc1/C=C/C=C/C(=O)/C=C/c1nccn1CC=C(C)C`: the inhibition at 10 µM in assay [1] is 75%; in assay [2] it was 87%; with LNCaP [5], 70%; with HeLa [7], 94%. Also, the inhibition at 1 µM in assay [3] came to 35%; in assay [4] it was 0%; with LNCaP [6], 38%; in the assay on HeLa [8] it was 66%.
`Cc1csc(/C=C/C=C/C(=O)/C=C/c2nc(C)cs2)n1`: the inhibition at 10 µM in assay [1] came to 46%; in assay [2], 86%; in the assay with LNCaP [5], 57%; in the assay with HeLa [7], 96%. Besides, the inhibition at 1 µM in assay [3] came to 25%; in assay [4] it was 8%; in the assay with LNCaP [6], 21%; with HeLa [8] it was 20%.
Turning to `COc1cc(/C=C/C(=O)CC(=O)/C=C/c2ccc(O)c(OC)c2)ccc1O` [CURCUMIN], the inhibition at 10 µM in assay [1] was found to be 59%; in assay [2], 55%; with LNCaP [5] it was 66%; in the assay on HeLa [7], 50%. Further, the inhibition at 1 µM in assay [3] came to 2.5%; in assay [4], 7%; in the assay on LNCaP [6] it was 29%; with HeLa [8], 14%.
